Results as given in PMC6226357 (Breast cancer research and treatment, 2018).
Read-outs that look alike come from different tables or passages of the source.

Columns and labels:
metastatic breast cancer = settings: cited from earlier work
estradiol = settings: cited from earlier work
[1] = Pharmacokinetics after a single dose of seviteronel; assay type: in vivo, human
Outline: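 Women took a single oral dose as 150-mg tablets. Blood was drawn before dosing and at 0.5, 1, 2, 4, 6, 8 and 24 h afterward. Plasma drug was measured by LC-MS/MS, with a lower limit of quantification of 20 ng/mL (0.05 uM). Parameters were derived by noncompartmental analysis.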

[2] = tested on: H16N2 (AR-/PR-/low ER expression); settings: higher potency/efficacy than enzalutamide; cited from earlier work
[3] = tested on: MCF7 (ER+/low AR expression); settings: higher potency/efficacy than enzalutamide; cited from earlier work
[4] = tested on: unresectable locally advanced or metastatic breast cancer; test: Efficacy: clinical benefit rate and tumor response; assay type: in vivo, human
Outline: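 Women with triple-negative or postmenopausal ER+/HER2− unresectable locally advanced or metastatic disease took oral 150-mg tablets once daily in continuous 28-day cycles, in de-escalating cohorts. Imaging used bone scan, CT and/or MRI matching the baseline modality, every 2 months in year one and every 3 months thereafter. Clinical benefit was stable disease, partial or complete response (RECIST 1.1), scored at 16 weeks for TNBC and 24 weeks for ER+.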

[5] = tested on: MDA-MB-453 cells (ER−/AR+); settings: higher potency/efficacy than enzalutamide; cited from earlier work
[6] = tested on: tamoxifen-resistant MCF7 cells (TAMR); settings: higher potency/efficacy than enzalutamide; cited from earlier work
[7] = tested on: women with locally advanced or metastatic TNBC or ER+ breast cancer; test: Phase 1 safety and tolerability: treatment-emergent adverse events and DLT; assay type: in vivo, human
[8] = tested on: CYP17 lyase versus CYP17 17-α hydroxylase; settings: cited from earlier work
[9] = tested on: women with locally advanced or metastatic TNBC or ER+ breast cancer; test: Treatment duration, discontinuations and dose modifications; assay type: in vivo, human; settings: all dose cohorts; Twenty-one percent
Outline: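 Dosing was oral, once daily, in continuous 28-day cycles. Drug was stopped for loss of clinical benefit, an adverse event precluding further participation, or withdrawal of consent. Toxicity was graded by NCI CTCAE v4.03. Evaluations were every two weeks in Cycle 1, then monthly through the end-of-treatment visit.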

[10] = tested on: tamoxifen-resistant MCF7 xenograft; settings: tamoxifen-resistant MCF7 mouse xenograft, compared to enzalutamide; cited from earlier work
[11] = tested on: AR, wild-type and mutated forms (e.g., F876L and T877A); settings: cited from earlier work
[12] = randomized phase 2, metastatic ER+ breast cancer, N = 297
[13] = MDV3100-11, AR+ TNBC, N = 118, intent to treat AR > 0%, ref (12)
[14] = phase 2 TBCRC011, AR+ (ER−/PR−) metastatic breast cancer, N = 26

C[C@]12CC[C@H](O)CC1=CC[C@@H]1[C@@H]2CC[C@]2(C)C(c3cccnc3)=CC[C@@H]12 [abiraterone]
24-month CBR (metastatic breast cancer; metastatic AR+ TNBC, N = 30, evaluable AR ≥ 10%): 20%
24-month CBR (metastatic breast cancer; metastatic ER+/AR+ breast cancer, N = 32, evaluable AR ≥ 1%): 22%
Median PFS (metastatic breast cancer; [12]): 3.7 months

CNC(=O)c1ccc(N2C(=S)N(c3ccc(C#N)c(C(F)(F)F)c3)C(=O)C2(C)C)cc1F [enzalutamide]
Increase in estradiol (estradiol; given in combination with anastrozole): 40%
Increase in estradiol (estradiol; given in combination with exemestane): 13%
16-week CBR (metastatic breast cancer; [13]): 25%
24-week CBR (metastatic breast cancer; [13]): 20%
Median PFS (metastatic breast cancer; [13]): 12.6 weeks

C=C1C[C@@H]2[C@H](CC[C@]3(C)C(=O)CC[C@@H]23)[C@@]2(C)C=CC(=O)C=C12 [exemestane]
Median PFS (metastatic breast cancer; [12]): 3.7 months

N#Cc1ccc(C(c2ccc(C#N)cc2)n2cncn2)cc1 [letrozole]
Decline in estradiol (estradiol; postmenopausal women with ER+ BC, by 3 months of treatment): approximately 36%

CC(O)(CS(=O)(=O)c1ccc(F)cc1)C(=O)Nc1ccc(C#N)c(C(F)(F)F)c1 (stereo not shown) [bicalutamide]
24-week CBR (metastatic breast cancer; [14]): 19%
Median progression-free survival (PFS) (metastatic breast cancer; [14]): 12 weeks
Objective responses (metastatic breast cancer; [14]): no objective responses

CC(C)[C@](O)(c1ccc2cc(OC(F)F)c(OC(F)F)cc2c1)c1c[nH]nn1 [Seviteronel]
half-life ([1]; female, human, plasma, oral, 750 mg, Half-life, single dose, across 450, 600, 750 mg): 6.4 to 8.4 h
Dose relationship of peak and trough plasma concentrations and AUC ([1]; single dose, 450-750 mg, women): dose-proportional relationship
Relationship between exposure and body surface area and body mass index ([1]; three dose levels combined): moderate relationship
Cellular proliferation [2]: inhibited
Estrogen-stimulated proliferation and cell growth in a soft agar assay [3]: inhibited
Subjects reaching at least CBR16 ([4]; 450 mg QD cohort (RP2D), 2 TNBC CBR16 and 2 ER+ CBR24): 4 of 7
Subjects reaching CBR24 (24-week clinical benefit rate) ([4]; across dose groups, 2 of 19 subjects): 11%
Subjects reaching at least CBR16 (16-week clinical benefit rate) ([4]; across dose groups, Five of 19 subjects): 26.3%
Objective tumor responses ([4]; all dose cohorts): no objective tumor responses
DHT-stimulated growth [5]: inhibited
Growth of tamoxifen-resistant MCF7 cells [6]: inhibited
Deaths reported ([7]; all considered unrelated to study drug (disease progression n=2, hepatic failure n=1, ischemic stroke n=1)): 4
Fatigue, AE incidence ([7]; female, human, in vivo): 37%
Nausea, AE incidence ([7]; female, human, in vivo): 42%
Subjects with SAE Gr 3 or greater ([7]; female, human, in vivo): 12 subjects
Tremor, AE incidence ([7]; female, human, in vivo): 42%
Vomiting, AE incidence ([7]; female, human, in vivo): 37%
Recommended phase 2 dose (RP2D) in women ([7]; female, human, in vivo, po): 450 mg QD
Hepatic transaminase elevation ([7]; in vivo): not associated with hepatic transaminase elevation
Hypokalemia ([7]; in vivo): not seen
Serious adverse events (SAE) Gr 3 or greater, number of events ([7]; in vivo): Fifteen
Tolerability ([7]; in vivo, po): generally well tolerated
Selectivity for CYP17 lyase versus CYP17 17-α hydroxylase inhibition [8]: approximately 10 fold
Subjects with a dose reduction due to an AE [9]: 4/19
Survival [10]: increased survival
Tumor growth [10]: inhibited tumor growth
AR inhibition mechanism [11]: competitive antagonism
